Series [1] can be described thus: Apparent intrinsic clearance in human liver microsomes. The following applies: read-out: CLH(app). Format: ADME. Background: Liver microsomes are a subcellular fraction often used to study metabolism.
A further series has as its target Gamma-secretase. The series can be described thus: Modulation of human gamma secretase overexpressed in CHO cells co-expressing wild type human APP assessed as inhibition of amyloid beta-42 production after 24 hrs by ELISA. Format: cell-based. The gist of the method: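 Whole-cell assay in CHO cells expressing wild-type APP; Aβ42 IC50 reported as geometric mean of at least two experiments.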
On the technique in general: In an ELISA, binding on a coated surface is turned into a signal by an enzyme label.

The next series deals with MDR1 (human). The series can be described thus: Efflux ratio of apparent permeability from basolateral to apical over apical to basolateral side in MDCK cells expressing human MDR1 at 2 uM after 5 hrs by transwell assay. Format: ADME, cell-based, Canis lupus familiaris. The settings on record: dog. The essentials:
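MDR1/MDCK assay using MDCK cells transfected with the human P-glycoprotein gene; efflux ratio reported.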

Among the data in ChEMBL document CHEMBL3580587, “Design of Pyridopyrazine-1,6-dione γ-Secretase Modulators that Align Potency, MDR Efflux Ratio, and Metabolic Stability” (ACS Med Chem Lett, 2015) are CLint scaled, IC50 and efflux ratio values, retold here.

pIC50: −log10 of the molar value.

For the molecule `Cc1cn(-c2ccc3n(c2=O)CCN(CCOc2cccc4ccc(F)cc24)C3=O)cn1`, the CLint scaled in series [1] was determined as 8.1 mL/min/kg.
In general, pIC50 refers to the negative decadic logarithm of the IC50, by convention in mol/L. For `Cc1cn(-c2ccc3n(c2=O)CCN(CCOc2ccccc2-c2csc(C)n2)C3=O)cn1`, the negative-log IC50 (pIC50) on Gamma-secretase was 6.52.
Still for that read-out and setting: under `Cc1cn(-c2ccc3n(c2=O)CCN(CCOc2ccccc2-c2cc(C)ns2)C3=O)cn1` stands 6.98.
Still for that read-out and setting: the same measure for `Cc1cn(-c2ccc3n(c2=O)CCN(CCOc2ccccc2-c2csc(C(F)(F)F)n2)C3=O)cn1`: 7.74; for `Cc1cn(-c2ccc3n(c2=O)CCN(CCOc2ccccc2-c2cc(C(F)F)no2)C3=O)cn1`: 7.14; for `Cc1cn(-c2ccc3n(c2=O)CCN(CCOc2ccccc2-c2cc(C(F)(F)F)no2)C3=O)cn1`: 7.77.
As to `Cc1cn(-c2ccc3n(c2=O)CCN(CCOc2ccc(F)c4nc(C(F)(F)F)sc24)C3=O)cn1`, the pIC50 at Gamma-secretase was 7.60.
In general, efflux ratio refers to the permeability from basolateral to apical divided by that in the opposite direction, in the common usage. For `Cc1cn(-c2ccc3n(c2=O)CCN(CCOc2ccccc2C(C)(C)C)C3=O)cn1`, the pIC50 at Gamma-secretase is 6.89. In addition, the efflux ratio at 5 h, 2 µM with MDR1 (human) turned out to be 1.7. Moreover, the CLint scaled in series [1] came out at 95.7 mL/min/kg.
For `Cc1cn(-c2ccc3n(c2=O)CCN(CCOc2ccccc2C2CCC2)C3=O)cn1`, the pIC50 at Gamma-secretase was 7.14.
The same measure, in the same setting: the same measure for `Cc1cn(-c2ccc3n(c2=O)CCN(CCOc2ccc(F)cc2C2CC(F)(F)C2)C3=O)cn1`: 7.23; for `Cc1cn(-c2ccc3n(c2=O)CCN(CCOc2ccc(F)cc2C(C)(C)C(F)(F)F)C3=O)cn1`: 7.52.
`Cc1cn(-c2ccc3n(c2=O)CCN(CCOc2ccc(F)cc2[C@@H](C)C(F)(F)F)C3=O)cn1`: the pIC50 on Gamma-secretase is 7.70.
`Cc1cn(-c2ccc3n(c2=O)CCN(CCOc2ccc(F)cc2[C@H](C)C(F)(F)F)C3=O)cn1`: the negative-log IC50 (pIC50) on Gamma-secretase is 7.07.
On the same count and under the same terms, under `Cc1cn(-c2ccc3n(c2=O)CCN([C@@H](C)COc2ccc(F)cc2[C@@H](C)C(F)(F)F)C3=O)cn1` stands 8.22.
